Reference: ChEMBL document CHEMBL4513216, “Probing the Open Global Health Chemical Diversity Library for Multistage-Active Starting Points for Next-Generation Antimalarials” (ACS Infect Dis, 2020)

assay: Toxicity liver stage against HepG2, at 10uM; type: cell-based; design: test concentration 10 uM, cell line HepG2-A16-CD81EGFP; conditions: human, HepG2-A16-CD81EGFP cells; read-out: INHIBITION
Method in brief: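 Uninfected HepG2-A16-CD81EGFP cells, 3 × 10^3 per well, 1536-well, plated on prespotted compound at 10 μM final, parasite-free screening media added to match infected plates; puromycin 10 μM positive, DMSO 0.5% negative; run in parallel with 48 h PbLuc assay at 37 °C, 5% CO2; viability by CellTiter-Glo luminescence, normalized to controls.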

| SMILES | cytotoxicity at 10 µM |
| --- | --- |
| Cc1nc(C2NC3(CCCC3)C(=O)N2CC2CC2)cs1 (stereo unspecified) | -6.09% |
| O=S(=O)(c1ccc(C(F)(F)F)cc1)N1CCC(OCc2ccccn2)C1 (stereo unspecified) | 1.22% |
| Cc1cnc(N2CCC3(CCC(C(=O)NC(C)C)C3)CC2)nc1 (stereo unspecified) | -0.603% |
| CCOCC(O)CN1CCN(C(=O)c2ccsc2)CC1 (stereo unspecified) | 5.42% |
| CC(C)N(C(=O)Cn1nnnc1CCc1ccccc1)C(C)C | 7.1% |
| Cc1nc(C)n(CC2CN(Cc3cccc4c3OCCO4)CCO2)n1 (stereo unspecified) | -1.99% |
| O=C(c1c[nH]c2ccccc2c1=O)N1CCSCC1 | -5.63% |
| Cc1ncsc1C(=O)NCC1CCC2(CCNCC2)CO1 (stereo unspecified) | 19.1% |
| COc1ccccc1CNc1c(N2CCN(C(C)=O)CC2)c(=O)c1=O | -0.707% |
| Cn1cc(NC(=O)Cc2ccccc2Br)cc1C(N)=O | -1% |
| COCCc1noc(C2CCCN(c3nc(N)nc4c3CCCC4)C2)n1 (stereo unspecified) | 48.1% |
| CN1N=C(C(=O)N2CCCN(c3ncccc3C#N)CC2)CCC1=O | -1.8% |
| CN(C)C1(CNC(=O)CC=Cc2ccc(F)cc2)CCOCC1 | 8.99% |
| Cc1nc(N2CCN(C(=O)c3ccc(O)cc3)CC2)c2cnn(C)c2n1 | -4.91% |
| CSCC(C)C(=O)NCc1c(C)nc2cc(=O)[nH]n2c1C (stereo unspecified) | -16.3% |
| c1cnc(N2CCO[C@H]3CN(CC4CC4)C[C@H]32)nc1 | 5.03% |
| O=C(c1ccc(C2CCCN2C(=O)c2ccc[nH]2)s1)N1CCSCC1 (stereo unspecified) | 3.59% |
| Cc1cc(C(=O)NCc2c(C)nn(C)c2C)nc(N2CCCC2)n1 | 7.05% |
| CN(C)C(C(=O)N1CC(c2ccccn2)C1)c1cccc(F)c1 (stereo unspecified) | -0.95% |
| c1cc(CNc2cnc(C3CCCN3)cn2)ccn1 (stereo unspecified) | -6.77% |
| COc1ccc(CN(Cc2ccco2)Cc2[nH]cnc2C)c(OC)c1 | -1.57% |
| Cc1cnn(CC2CCCN2c2ncnc3ccsc23)c1 (stereo unspecified) | 13.6% |
| CN1CCN(Cc2cnc3n2CCN(C(=O)c2ccncc2)C3)CC1 | -73.8% |

| SMILES | cytotoxicity at 10 µM |
| --- | --- |
| Cc1c(F)cc(C(=O)O)cc1S(=O)(=O)Nc1ccc2c(c1)OCCO2 | -1.45% |
| C[C@@H]1CN(S(C)(=O)=O)C[C@]12CCN(Cc1cccnc1)C2=O | 0.169% |
| CC(C)c1noc(C(C)N2CCC(c3nc4ccccc4[nH]3)CC2)n1 (stereo unspecified) | -3.17% |
| COCC(=O)N1CCC(c2cc3ncccc3c(O)n2)CC1 | -22.7% |
| Cn1ccnc1CN1CCC(F)(F)C2(CCN(c3cccnc3)C2)C1 (stereo unspecified) | -98.8% |
| CC1CCCCN1c1nc2c(c(=O)[nH]1)CCN(Cc1ccc(O)cc1)C2 (stereo unspecified) | 5.74% |
| CC(C)OCCC(=O)N1CCN(CC(O)c2ccccc2)CC1 (stereo unspecified) | -8.09% |
| O=C(N1CCCO1)[C@@]12CCO[C@@H]1CCN(Cc1cccs1)C2 | -6.36% |
| COCCN(CCOC)c1ncc(C#N)cc1Cl | 2.8% |
| O=C(NCC1CCCO1)Nc1nnc(C(F)(F)F)s1 (stereo unspecified) | 1.72% |
| NC(=O)CSc1nnc2[nH]c(=O)c3c(n12)CCCC3 | -4.44% |
| COc1ccc(CN(C)c2nc3c(cnn3C)c(=O)[nH]2)c(OC)c1 | 58.9% |
| Cc1cc(CN2Cc3ccccc3CC2c2nnc(C)o2)no1 (stereo unspecified) | 2.89% |
| FC1(F)CCN(Cc2cccnc2)CC12CCN(c1cnccn1)C2 (stereo unspecified) | 2.6% |
| O=C(c1ccnn1COc1ccc(Cl)cc1)N1CCSCC1 | -4.56% |
| CN(C)c1ncccc1N(C)C(=O)Cn1cc(-c2ccccc2)nn1 | -2.2% |
| COCc1cc(O)nc(C2CCCN(Cc3ccc(F)cc3)C2)n1 (stereo unspecified) | -9.88% |
| COCc1noc(C2(c3ccc(Cl)cc3)CCOCC2)n1 | 1.86% |
| CCc1c(C)nc(-n2nc(-c3cccs3)cc2N)[nH]c1=O | -4.47% |
| Cc1cc(Nc2ccc3c(c2)CC(=O)N3)nc(C(C)C)n1 | 3.67% |
| COc1ccc(NC(=O)CCC(C)C)c(N2CCN(C(C)=O)CC2)n1 | 8.43% |
| CC(C)(C)c1nc(CC(=O)NCCC(=O)Nc2ccncc2)cs1 | 12.8% |
| CC[C@@]1(O)CCN(c2ncc(Cl)cc2C(F)(F)F)C[C@H]1O | 11.6% |

| SMILES | cytotoxicity at 10 µM |
| --- | --- |
| NC(=O)NC(=O)C(c1ccccc1)N1CCN(Cc2ccccc2)CC1 (stereo unspecified) | -5.68% |
| CC(C)CC(CCO)CNC(=O)N1CCOC2(CCCC2)C1 (stereo unspecified) | 6.37% |
| Cc1cnccc1CN(C)C1CCN(c2ncnc3[nH]cnc23)CC1 | -42.9% |
| COc1ccc2c(c1)CN(c1nc(C)cc(C)n1)CC2 | -0.734% |
| CCN1CC2(CCN(C(=O)N(C)C)CC2)COc2ccccc2S1(=O)=O | 6.55% |
| COC(=O)c1ccc(N(C(=O)c2cscn2)C(C)C)c(C)c1 | 1.7% |
| COCCN1CCN(CC(O)c2cc(OC)ccc2OC)CC1 (stereo unspecified) | 3% |
| CCOc1ccc(Cl)c(C(=O)NC)n1 | -4.63% |
| CC1=N[C@@]2(CC[C@@H]3CN(Cc4ccccc4)C[C@@H]32)C(=O)N1CC1CC1 | -0.302% |
| COCc1cn(CC2CCN(Cc3cc(C)[nH]n3)CC2)nn1 | -2.44% |
| O=C(C[S+]([O-])Cc1ccc(Cl)cc1Cl)N1CCc2sccc2C1 (stereo unspecified) | 2.13% |
| CCN1C[C@@H](C(=O)O)[C@H](c2cccc(OC)c2)C1 | -19% |
| CNC(=O)c1cnc(/C=C/c2cc(OC)c(OC)c(OC)c2)s1 | -15.5% |
| Cn1cc(CN2CC[C@H]3OCC[C@@H](C(=O)Nc4cnccn4)[C@@H]3C2)cn1 | 4.12% |
| NC(=O)C1CCCN(C(=O)c2cnc3c(cnn3C3CCCC3)c2)C1 (stereo unspecified) | -5.54% |
| Cn1cccc1C(O)CNC(=O)COc1ccc(Cl)cc1Cl (stereo unspecified) | -1.23% |
| Cc1nc(C(=O)N2CCC(c3nnc(Cn4ccnc4)n3C)CC2)cs1 | -127% |
| Cc1ccc(-c2noc(C3CCN3C(=O)c3c(C)noc3C)n2)s1 (stereo unspecified) | 6.09% |
| CCCNc1ncc(-c2cc(C3CC3)nc(N)c2C#N)cn1 | 8.26% |
| CCS(=O)(=O)N1CCN(C(C)(C)CO)CC1 | -2.48% |
| CC(C)(C)C(O)CCNC(=O)c1ccc(F)cc1Cl (stereo unspecified) | 0.0701% |
| CCc1ccc(C(=O)N2CCN(CC(C)O)CC2)o1 (stereo unspecified) | -8.18% |
| Cc1nc(C2CCCN2CC(=O)N2CCCc3ccccc32)no1 (stereo unspecified) | -8.7% |

| SMILES | cytotoxicity at 10 µM |
| --- | --- |
| FC(F)(F)c1cccc(OC2CCN(Cc3ncc[nH]3)CC2)c1 | -2.45% |
| O=C(Cc1cccs1)N1C[C@@H]2OCCN(CC3CCCC3)[C@@H]2C1 | -4.75% |
| CCOc1ccccc1CNCC1CCN(CC(C)O)CC1 (stereo unspecified) | -9.04% |
| CC(C)N(C)CC(=O)NC1CCc2nccn2C1 (stereo unspecified) | 17.8% |
| C[C@@H]1C(=O)NC[C@H]2CN(Cc3ccc4c(c3)OCO4)C[C@H]21 | 1.44% |
| CN1C[C@@H]2C[C@H](C(=O)Nc3cccnc3)[C@H](C1)O2 | -71.1% |
| Cc1ccccc1C(C)NC(=O)CN1CCN(Cc2ccc(Br)s2)CC1 (stereo unspecified) | 22.9% |
| Cc1cc(CN2CCN(Cc3ccc(C#N)cc3OC(F)F)CC2)no1 | 1.81% |
| CN(Cc1nccs1)C1CCN(c2cccc(-c3cscn3)c2)CC1 | -1.26% |
| COc1ccc(C(C)NCCC(N)=O)cc1F (stereo unspecified) | -7.77% |
| COc1ccccc1CC(C)(C)C(=O)NCC(=O)Nc1cccnc1 | 9.21% |
| COC(=O)c1ccc(NC2CCN(CC(F)(F)F)C2=O)cc1C (stereo unspecified) | 2.79% |
| CCOc1ccnc(N2CCN(C(=O)c3ccc(C#N)cc3)CC2)n1 | -10.6% |
| O=C(O)c1ccccc1-c1ccc(Cn2c(=O)cc[nH]c2=O)cc1 | 5.64% |
| Cc1noc(C)c1NC(=O)Cn1cc(Br)ccc1=O | 8.99% |
| CCn1nc(CC(C)C)cc1C(=O)N1CC[C@@H](O)C1 | 16.5% |
| CCC1CN(CC(=O)NCCN2CCCC2)c2ccccc2S1 (stereo unspecified) | -13.1% |
| CN1N=C(C(=O)NCCc2csc(-c3ccccc3)n2)CCC1=O | 0.621% |
| Cc1cccc(C(=O)N2CC(=O)N(c3ccccc3Cl)CC2C)n1 (stereo unspecified) | -7.25% |
| CCN(Cc1cccs1)C(=O)c1ccc(=O)n(C)c1 | -9.56% |
| CCc1ncc2c(n1)CN(Cc1nc3c(F)cccc3[nH]1)CC2 | 19% |
| Cc1cnn(CC2CCCN2C(=O)c2ccc3[nH]nnc3c2)c1 (stereo unspecified) | 1.03% |
| O=C1CC(c2ncc(-c3ccc4c(c3)OCCO4)[nH]2)CN1C1CCCC1 (stereo unspecified) | 10.8% |

| SMILES | cytotoxicity at 10 µM |
| --- | --- |
| COc1ccc(OC)c(C(C)NS(=O)(=O)c2cn(C)nc2C)c1 (stereo unspecified) | 8.35% |
| c1csc(-c2cc(CN3CCN(c4cnccn4)CC3)no2)c1 | -0.523% |
| CN1CCC2(COCCN(Cc3ccc4c(c3)OCO4)C2)C1 (stereo unspecified) | -2.05% |
| Cc1ccsc1C(=O)Nc1ccc(N2CCC(O)CC2)c(C#N)c1 | 33.2% |
| CN(CCCc1nccn1C)C(=O)C1COc2ccccc2C1 (stereo unspecified) | -9.1% |
| COCCC(=O)N1Cc2[nH]nc(COc3cccnc3)c2C1 | -2.97% |
| COc1c2ccc(C(=O)NCCCn3ncccc3=O)cc2nn1C | 0.905% |
| Cc1cc2occ(CC(=O)N3CCC(O)(CN(C)C)C3)c2cc1Cl (stereo unspecified) | -6.55% |
| CN1CCCN(c2nc(C3CCCC3)nc3c2cnn3C)CC1 | -3.9% |
| Cc1noc(C)c1CN1CCn2cc(CN3CCCCC3)nc2C1 | 8.95% |
| O=C(c1cc2c(s1)CCOC2)N1CCCCC1Cn1cccn1 (stereo unspecified) | -6.52% |
| CN(C)c1ncccc1CNC(=O)N1CCCC1c1cccs1 (stereo unspecified) | -12% |
| Cn1ccc(C(=O)NC2CCC23CCN(Cc2cccnc2)CC3)c1 (stereo unspecified) | -12.1% |
| Cc1ccc(N2CC[C@H](OCC3CC3)[C@@H]2Cc2cccnc2)nn1 | 1.13% |
| O=C(NCC1CC1)N1CCN(Cc2ccc3c(c2)OCCO3)CC1 | -4.3% |
| NC1(c2nc(-c3cccs3)cc(=O)[nH]2)CCCCC1 | 6.03% |
| CC(=O)c1cccc(NC(=O)N(CC(F)F)C2CC2)c1 | 2.08% |
| CCN(Cc1ccoc1)C(=O)C1CCN(C(=O)OC(C)(C)C)C1 (stereo unspecified) | -15.5% |
| CCn1c(CN(C)C)nnc1C1CCN(Cc2cccc(C#N)c2)CC1 | 6.5% |
